Reference: ChEMBL document CHEMBL1133306, “Discovery of a new class of p38 kinase inhibitors” (Bioorg Med Chem Lett, 2000)

How the values were obtained:
[1] = target: T1, Mitogen-activated protein kinase 14 (Homo sapiens, UniProt Q16539); test: Inhibitory activity against Mitogen-activated protein kinase p38 alpha 2 (expressed Escherichia coli) at concentration of 500 nM
How it was run: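 Activated p38 α2 (0.05 µg/well) phosphorylating myelin basic protein (10 µg/well) in 25 mM HEPES pH 7.4, 20 mM MgCl₂, 150 mM NaCl. Compounds were added from 10% DMSO in water. Reactions were started with 10 µM ATP plus 0.2 µCi [γ-33P]ATP per well, run 35 min at 32 °C, and stopped with HCl. Filter-bound ³³P was counted by scintillation.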

[2] = target: T1, Mitogen-activated protein kinase 14; test: Inhibitory activity against Mitogen-activated protein kinase p38 alpha 2 expressed in Escherichia coli.
SW1353 = test: Compound was evaluated for its ability to inhibit IL-6 production in SW1353 cells treated with cytokines IL-1 and TNF; format: functional, cell-based; conditions: Homo sapiens

T1 sequence (Q16539 whole entry): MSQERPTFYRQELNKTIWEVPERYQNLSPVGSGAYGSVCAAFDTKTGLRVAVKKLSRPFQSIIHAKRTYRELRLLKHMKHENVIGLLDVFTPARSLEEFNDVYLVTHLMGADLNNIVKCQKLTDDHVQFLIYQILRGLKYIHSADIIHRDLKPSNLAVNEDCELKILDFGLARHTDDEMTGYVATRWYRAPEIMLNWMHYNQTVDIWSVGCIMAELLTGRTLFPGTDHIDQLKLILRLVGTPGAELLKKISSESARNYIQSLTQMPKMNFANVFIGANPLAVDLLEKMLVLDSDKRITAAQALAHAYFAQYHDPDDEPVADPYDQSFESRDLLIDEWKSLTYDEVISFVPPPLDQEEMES

Work on CCC(C)(C)c1noc(NC(=O)Nc2cccc(Cl)c2Cl)c1C yielded an inhibition [1] of 18%.

In the case of O=C(Nc1cc(C2CCC2)no1)Nc1cccc(Cl)c1Cl, the IC50 [2] is reported as 370 nM and the inhibition [1] is reported as 57%.

With CC(C)(C)c1cc(NC(=O)Nc2ccc(F)cc2)on1 the inhibition [1] was 41%.

With O=C(Nc1cc(C23CC4CC(CC(C4)C2)C3)no1)Nc1cccc(Cl)c1Cl the inhibition [1] was 9%.

For CC(C)(C)c1cc(NC(=O)Nc2ccccc2C(F)(F)F)no1, the inhibition [1] was 36%.

CC(C)(C)c1cc(NC(=O)Nc2ccc(Cl)cc2)on1 gave an IC50 [2] of 260 nM and an inhibition [1] of 68%.

Cc1cc(NC(=O)Nc2cccc(Cl)c2Cl)on1 gave an inhibition [1] of 4%.

CC(C)(C)c1cc(NC(=O)Nc2ccccc2)no1 showed an inhibition [1] of 33%.

Cc1c(C(C)(C)C)noc1NC(=O)Nc1cccc(Cl)c1Cl showed an inhibition [1] of 18%.

In the case of CC(=O)Nc1ccc(NC(=O)Nc2cc(C(C)(C)C)no2)cc1, the inhibition [1] is reported as 20%.

In the case of Cc1c(C(C)C)noc1NC(=O)Nc1cccc(Cl)c1Cl, the IC50 [2] is reported as 920 nM and the inhibition [1] is reported as 34%.

CC(C)(C)c1ccc(NC(=O)Nc2cccc(Cl)c2Cl)s1 was tested, and the IC50 [2] was 120 nM and the inhibition [1] was 82%.

Work on CC(C)(C)c1cc(NC(=O)Nc2cccc(Cl)c2Cl)cs1 yielded an IC50 [2] of 160 nM and an inhibition [1] of 76%.

Compound Cc1cc(F)ccc1-c1cc(N(C(N)=O)c2c(Cl)cccc2Cl)ccc1CO has an IC50 [2] of 2 nM.

In the case of Cc1cccc(NC(=O)Nc2cc(C(C)(C)C)no2)c1C, the inhibition [1] is reported as 49%.

For CC(C)(C)c1cc(NC(=O)Nc2ccc(Cl)c(Cl)c2)on1, the IC50 [2] was 220 nM and the inhibition [1] was 62%.

In the case of CC(C)(C)c1nnc(NC(=O)Nc2cccc(Cl)c2Cl)s1, the inhibition [1] is reported as 1%.

CC(C)(C)c1cc(NC(=O)Nc2cccc(Cl)c2Cl)on1 was tested, and the IC50 [2] was 36 nM and the inhibition [1] was 93%.

CC(C)(C)c1cc(NC(=O)Nc2cc(Br)cc(Br)c2)no1 showed an IC50 [2] of 710 nM.

CC(C)(C)c1cc(NC(=O)Nc2ccc(C(F)(F)F)cc2)no1 gave an inhibition [1] of 39%.

With CC(C)(C)Cc1cc(NC(=O)Nc2cccc(Cl)c2Cl)on1 the IC50 [2] was 120 nM and the inhibition [1] was 81%.

CC(C)(C)c1cc(NC(=O)Nc2ccc(Cl)cc2C(F)(F)F)no1 was tested, and the inhibition [1] was 9%.

For CC(=O)Nc1cccc(NC(=O)Nc2cc(C(C)(C)C)no2)c1, the inhibition [1] was 11%.

CC(C)c1cc(NC(=O)Nc2cccc(Cl)c2Cl)on1 showed an IC50 [2] of 290 nM and an inhibition [1] of 62%.

With Cc1cccc(NC(=O)Nc2cc(C(C)(C)C)on2)c1C the inhibition [1] was 54%.

In the case of CC(C)(C)c1cc(NC(=O)Nc2cccc(Cl)c2Cl)no1, the IC50 (SW1353) is reported as 1200 nM, the IC50 [2] is reported as 58 nM and the inhibition [1] is reported as 88%.

CC(C)(C)c1cc(NC(=O)Nc2ccc(F)cc2)no1 showed an IC50 [2] of 190 nM and an inhibition [1] of 74%.

With CCC(C)(C)c1cc(NC(=O)Nc2cccc(Cl)c2Cl)on1 the IC50 [2] was 120 nM and the inhibition [1] was 83%.

With CC(=O)Nc1ccc(NC(=O)Nc2cc(C(C)(C)C)on2)cc1 the inhibition [1] was 14%.

In the case of CCCCc1cc(NC(=O)Nc2cccc(Cl)c2Cl)on1, the IC50 [2] is reported as 1100 nM and the inhibition [1] is reported as 33%.

Compound CC(=O)Nc1cccc(NC(=O)Nc2cc(C(C)(C)C)on2)c1 has an inhibition [1] of 18%.

CC(C)(C)c1cc(NC(=O)Nc2ccc(C(F)(F)F)cc2)on1 was tested, and the IC50 [2] was 200 nM and the inhibition [1] was 77%.
